In ChEMBL document CHEMBL1152649, “Synthesis, cytotoxicity and human telomerase inhibition activities of a series of 1,2-heteroannelated anthraquinones and anthra[1,2-d]imidazole-6,11-dione homologues” (2009):

Experiments:
Format in all cases: functional
BT-549 [1] = assay: Antiproliferative activity against human BT549 cells assessed as cell growth at 10 uM; settings: read-out: Activity
Procedure, shortened: (§1)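 NCI 60 cell line panel, single-dose screen (10^-5 M) run by the developmental therapeutics program protocol. Results are given as growth percent of treated cells relative to untreated control cells for each line.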

SN12C = assay: Growth inhibition of human SN12C cells
Procedure, shortened: (§2)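 Assayed in the NCI 60 human cancer cell line panel under the Developmental Therapeutics Program protocol. For each line, dose–response curves were plotted against log10 drug concentration. In the one-dose screen at 10^-5 M, growth was given as percent of untreated control cells, and mean graph midpoint values were averaged.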

CAKI-1 = assay: Growth inhibition of human Caki1 cells
Procedure, shortened: (§3)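 NCI 60 cancer cell line screen run per the Developmental Therapeutics Program protocol. Dose–response curves were plotted against log10 drug concentration for each cell line within its subpanel, and mean graph midpoint values were calculated.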

LOX IMVI = assay: Growth inhibition of human LOXIMVI cells; procedure, shortened: as §3
SK-MEL-28 = assay: Growth inhibition of human SK-MEL-28 cells; procedure, shortened: as §2
SF-268 = assay: Growth inhibition of human SF268 cells; procedure, shortened: as §2
OVCAR-8 = assay: Growth inhibition of human OVCAR8 cells; procedure, shortened: as §3
UO-31 = assay: Growth inhibition of human UO31 cells; procedure, shortened: as §2
M14 = assay: Growth inhibition of human M14 cells; procedure, shortened: as §3
OVCAR-5 = assay: Growth inhibition of human OVCAR5 cells; procedure, shortened: as §3
HCT-116 = assay: Growth inhibition of human HCT116 cells; procedure, shortened: as §3
SW-620 = assay: Growth inhibition of human SW620 cells; procedure, shortened: as §2
SNB-75 = assay: Growth inhibition of human SNB75 cells; procedure, shortened: as §2
NCI-H460 = assay: Growth inhibition of human NCI-H460 cells; procedure, shortened: as §3
SK-OV-3 = assay: Growth inhibition of human SKOV3 cells; procedure, shortened: as §2
K562 = assay: Growth inhibition of human K562 cells; procedure, shortened: as §3
KM12 = assay: Growth inhibition of human KM12 cells; procedure, shortened: as §3
SF-539 = assay: Growth inhibition of human SF539 cells; procedure, shortened: as §2
MDA-MB-468 = assay: Antiproliferative activity against human MDA-MB-468 cells assessed as cell growth at 10 uM; settings: read-out: Activity; procedure, shortened: as §1
HT-29 = assay: Growth inhibition of human HT-29 cells; procedure, shortened: as §3
SNB-19 = assay: Growth inhibition of human SNB19 cells; procedure, shortened: as §2
OVCAR-3 = assay: Growth inhibition of human OVCAR-3 cells; procedure, shortened: as §3
SF-295 = assay: Growth inhibition of human SF295 cells; procedure, shortened: as §2
RXF 393 [2] = assay: Growth inhibition of human RXF393 cells; procedure, shortened: as §2
UACC-62 = assay: Growth inhibition of human UACC62 cells; procedure, shortened: as §2
HOP-92 = assay: Growth inhibition of human HOP92 cells; procedure, shortened: as §3
SK-MEL-2 = assay: Growth inhibition of human SK-MEL-2 cells; procedure, shortened: as §2
NCI-H23 = assay: Growth inhibition of human NCI-H23 cells; procedure, shortened: as §3
EKVX = assay: Growth inhibition of human EKVX cells; procedure, shortened: as §3
A549 = assay: Growth inhibition of human A549 cells; procedure, shortened: as §3
MOLT-4 = assay: Growth inhibition of human MOLT4 cells; procedure, shortened: as §3
ACHN = assay: Growth inhibition of human ACHN cells; procedure, shortened: as §3
RXF 393 [3] = assay: Antiproliferative activity against human RXF393 cells assessed as cell growth at 10 uM; settings: read-out: Activity; procedure, shortened: as §1
TK-10 = assay: Growth inhibition of human TK10 cells; procedure, shortened: as §2
MDA-MB-231 = assay: Growth inhibition of human MDA-MB-231 cells; procedure, shortened: as §3
BT-549 [4] = assay: Growth inhibition of human BT549 cells; procedure, shortened: as §3
NCI-H226 = assay: Growth inhibition of human NCI-H226 cells; procedure, shortened: as §3
NCI/ADR-RES = assay: Growth inhibition of human NCI/ADR-RES cells; procedure, shortened: as §3
DU-145 = assay: Growth inhibition of human DU145 cells; procedure, shortened: as §3
HCC 2998 = assay: Growth inhibition of human HCC2998 cells; procedure, shortened: as §3
IGROV-1 = assay: Antiproliferative activity against human IGROV1 cells assessed as cell growth at 10 uM; settings: read-out: Activity; procedure, shortened: as §1
[5] = read-out: LC50 (the source's name)

Compound: Cc1ccc(-c2nc3ccc4c(c3[nH]2)C(=O)c2ccccc2C4=O)cc1
- growth at 10 µM (BT-549 [1]): 94.1%

Compound: O=C1c2ccccc2C(=O)c2c1ccc1nccnc21
- GI50 (SN12C): 13.2 µM
- TGI (SN12C): 92.7 µM
- CC50 (SN12C; [5]): > 100 µM
- GI50 (CAKI-1): 5.83 µM
- TGI (CAKI-1): > 100 µM
- CC50 (CAKI-1; [5]): > 100 µM
- GI50 (LOX IMVI): 4.2 µM
- TGI (LOX IMVI): 38.9 µM
- CC50 (LOX IMVI; [5]): > 100 µM
- GI50 (SK-MEL-28): 21 µM
- TGI (SK-MEL-28): 91.1 µM
- CC50 (SK-MEL-28; [5]): > 100 µM
- GI50 (SF-268): 4.98 µM
- TGI (SF-268): > 100 µM
- CC50 (SF-268; [5]): > 100 µM
- GI50 (OVCAR-8): 5.07 µM
- TGI (OVCAR-8): > 100 µM
- CC50 (OVCAR-8; [5]): > 100 µM
- GI50 (UO-31): 3.02 µM
- TGI (UO-31): 85.9 µM
- CC50 (UO-31; [5]): > 100 µM
- GI50 (M14): 5.14 µM
- TGI (M14): > 100 µM
- CC50 (M14; [5]): > 100 µM
- GI50 (OVCAR-5): 29.3 µM
- TGI (OVCAR-5): > 100 µM
- CC50 (OVCAR-5; [5]): > 100 µM
- GI50 (HCT-116): 12.3 µM
- TGI (HCT-116): > 100 µM
- CC50 (HCT-116; [5]): > 100 µM
- GI50 (SW-620): 1.71 µM
- TGI (SW-620): 30.8 µM
- CC50 (SW-620; [5]): > 100 µM
- GI50 (SNB-75): 11.9 µM
- TGI (SNB-75): > 100 µM
- CC50 (SNB-75; [5]): > 100 µM
- GI50 (NCI-H460): 2.01 µM
- TGI (NCI-H460): 26.9 µM
- CC50 (NCI-H460; [5]): > 100 µM
- GI50 (SK-OV-3): 6.95 µM
- TGI (SK-OV-3): > 100 µM
- CC50 (SK-OV-3; [5]): > 100 µM
- GI50 (K562): 0.07 µM
- LC50 (K562): > 100 µM
- TGI (K562): > 100 µM
- GI50 (KM12): 5.26 µM
- TGI (KM12): 49.5 µM
- CC50 (KM12; [5]): > 100 µM
- GI50 (SF-539): 2.18 µM
- TGI (SF-539): 53.7 µM
- CC50 (SF-539; [5]): > 100 µM
- growth at 10 µM (MDA-MB-468): 75.3%
- GI50 (HT-29): 7.01 µM
- TGI (HT-29): > 100 µM
- CC50 (HT-29; [5]): > 100 µM
- GI50 (SNB-19): 13.4 µM
- TGI (SNB-19): > 100 µM
- CC50 (SNB-19; [5]): > 100 µM
- GI50 (OVCAR-3): 2.34 µM
- TGI (OVCAR-3): 12.5 µM
- CC50 (OVCAR-3; [5]): > 100 µM
- GI50 (SF-295): 4.35 µM
- TGI (SF-295): 32.3 µM
- CC50 (SF-295; [5]): > 100 µM
- GI50 (RXF 393 [2]): 6.43 µM
- TGI (RXF 393 [2]): > 100 µM
- CC50 (RXF 393 [2]; [5]): > 100 µM
- GI50 (UACC-62): 13.3 µM
- TGI (UACC-62): 56.1 µM
- CC50 (UACC-62; [5]): > 100 µM
- GI50 (HOP-92): 22.5 µM
- TGI (HOP-92): > 100 µM
- CC50 (HOP-92; [5]): > 100 µM
- GI50 (SK-MEL-2): 12.7 µM
- TGI (SK-MEL-2): 55.9 µM
- CC50 (SK-MEL-2; [5]): > 100 µM
- GI50 (NCI-H23): 12 µM
- TGI (NCI-H23): 70.3 µM
- CC50 (NCI-H23; [5]): > 100 µM
- GI50 (EKVX): 3.45 µM
- TGI (EKVX): 72.1 µM
- CC50 (EKVX; [5]): > 100 µM
- GI50 (A549): 4.53 µM
- TGI (A549): > 100 µM
- CC50 (A549; [5]): > 100 µM
- GI50 (MOLT-4): 3.65 µM
- TGI (MOLT-4): > 100 µM
- CC50 (MOLT-4; [5]): > 100 µM
- GI50 (ACHN): 3.85 µM
- TGI (ACHN): > 100 µM
- CC50 (ACHN; [5]): > 100 µM
- growth at 10 µM (RXF 393 [3]): 105%
- GI50 (TK-10): 5 µM
- TGI (TK-10): > 100 µM
- CC50 (TK-10; [5]): > 100 µM
- GI50 (MDA-MB-231): 19.1 µM
- LC50 (concentration killing 50% of cells) (MDA-MB-231): > 100 µM
- TGI (MDA-MB-231): > 100 µM
- GI50 (BT-549 [4]): 12.2 µM
- LC50 (BT-549 [4]): > 100 µM
- TGI (BT-549 [4]): 93.5 µM
- GI50 (NCI-H226): 16.6 µM
- TGI (NCI-H226): 95.2 µM
- CC50 (NCI-H226; [5]): > 100 µM
- GI50 (NCI/ADR-RES): 5.68 µM
- TGI (NCI/ADR-RES): > 100 µM
- CC50 (NCI/ADR-RES; [5]): > 100 µM
- GI50 (DU-145): 11.4 µM
- TGI (DU-145): 34.3 µM
- CC50 (DU-145; [5]): > 100 µM
- GI50 (HCC 2998): 1.4 µM
- TGI (HCC 2998): 83.5 µM
- CC50 (HCC 2998; [5]): > 100 µM
- growth at 10 µM (IGROV-1): 3.44%
